In the library only some 1.3% were active in any assay of this set; here they are far more common.
GRK2 aptamer HTS – inhibitors of human GRK2 displacing RNA aptamer; inhibition of aptamer binding, % at 10 µM; bead flow cytometry, FAM-aptamer displacement from GRK2; hit rate 0.59% among 330,000;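 active = inhibition of aptamer binding above 40%, roughly 3 SD of noise, on plates passing a quality check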;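 note: median bead fluorescence of bound FAM aptamer so fluorescent compounds give negative values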
Target sequence (P25098 whole entry, looked up): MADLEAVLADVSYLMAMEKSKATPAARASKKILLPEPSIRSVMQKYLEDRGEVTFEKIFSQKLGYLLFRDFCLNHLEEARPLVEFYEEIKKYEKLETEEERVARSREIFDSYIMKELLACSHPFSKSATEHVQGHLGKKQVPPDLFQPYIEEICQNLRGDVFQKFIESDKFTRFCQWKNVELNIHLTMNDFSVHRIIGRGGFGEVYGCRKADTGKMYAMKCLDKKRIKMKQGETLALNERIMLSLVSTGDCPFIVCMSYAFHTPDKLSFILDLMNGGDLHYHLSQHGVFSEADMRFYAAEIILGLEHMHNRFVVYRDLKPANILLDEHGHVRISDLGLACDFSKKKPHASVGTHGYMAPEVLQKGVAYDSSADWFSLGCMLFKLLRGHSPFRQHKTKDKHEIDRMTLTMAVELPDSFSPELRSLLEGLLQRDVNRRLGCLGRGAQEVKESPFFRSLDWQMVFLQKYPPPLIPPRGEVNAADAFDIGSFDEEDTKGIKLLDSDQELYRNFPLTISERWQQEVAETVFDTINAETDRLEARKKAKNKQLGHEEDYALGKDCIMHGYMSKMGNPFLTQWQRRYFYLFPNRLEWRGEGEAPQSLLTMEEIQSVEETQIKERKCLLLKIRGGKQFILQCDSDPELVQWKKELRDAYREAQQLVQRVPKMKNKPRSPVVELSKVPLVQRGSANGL
MEX-5 binding – C. elegans MEX-5 TCR-2 RNA binding activity | hit rate 0.38% among 300,000 | activity score (negative = inhibition of binding), % at 10 µM | Q9XUB2 | MEX-5/FITC-TCR2 RNA binding, fluorescence polarization; stronger effect = lower value | AID 1832;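 active = inhibition past about -25% in most replicates, and total fluorescence under double the plate's negative control median, limit read from the data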
T cell HTS – T cell immune modulators affecting CD8 T cell-vesicle binding; 2C CD8+ T cell-vesicle binding, flow cytometry; stronger effect = lower value; AID 2052; response (vesicle binding), % at 7 µM; hit rate 0.068% among 330,000;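 active = response, share of CD8 T cells binding vesicles, and their 90th percentile fluorescence all below set limits, cut at about 80% in these data, passing the limit was not always enough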;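 note: values below 100% mean blocked vesicle binding to the CD8+ T cells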
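Material: 2C TCR transgenic mouse naive CD8+ T cells, MACS-purified. Also added: QL9-charged Drosophila Ld/ICAM-1/B7-1 vesicles. Timing: binding 1.5 h at 37 °C. Measured by: high-throughput flow cytometry with anti-B7-1 and anti-CD8 staining. Read-out: percent CD8+ FL2 mean versus row control. Controls: Unloaded micro-vesicles (low), QL9 vesicles with 0.7% DMSO (high).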
LANA DNA inh – inhibitors of KSHV LANA C-terminal domain DNA binding. MBP-C-LANA/FAM-LBS DNA binding, fluorescence polarization. inhibition, % at 9 µM. hit rate 0.078% among 340,000;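 active = highest replicate inhibition at or above 60% at 9 µM, even if other replicates fall short; inactive = all replicates below 60% inhibition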
EBV gp42 block – EBV gp42 inhibition. Q1HVG2. Fluorescence polarization binding assay, mP read-out. inhibition, % (tested at 21.74 µM). hit rate 0.42% among 220,000; in the data active = inhibition above about 50%
Keap1-Nrf2 PPI – disrupts human Keap1 binding to Nrf2 peptide; Keap1 Kelch-Nrf2 peptide fluorescence polarization, 1536-well; inhibition, % at 9.4 µM; hit rate 0.15% among 340,000; AID 504523; in the data active = inhibition above about 12%;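 note: human Keap1 Kelch domain with fluorescein labeled Nrf2 9mer peptide probe; higher means more block of Keap1 binding to Nrf2 peptide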
GRK2 CP1 – confirmation of human GRK2 inhibitors displacing RNA aptamer. aptamer displacement, % at 10 µM. shares compounds with GRK2 aptamer HTS. bead-bound GRK2, FAM-aptamer displacement, flow cytometry. hit rate 4% among 2,000;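 active = aptamer displacement above 40%, near three times the noise of non-fluorescent compounds, on plates passing quality checks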;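 note: negative values mostly reflect intrinsic compound fluorescence rather than true enhancement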
Aptamer quench – counter-screen for GRK2 aptamer inhibitors: fluorescent aptamer quenchers; AID 504521; fluorescence change (kMESF span), kMESF (no concentration beside the values); shares compounds with GRK2 aptamer HTS; 110 tested, under 10 active; Fluorescent RNA aptamer beads, quenching, flow cytometry; stronger effect = higher value;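 active = compounds whose bead fluorescence drops by more than 37 kMESF across the dose range, marking them as dye quenchers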
FAM quench CP1 – quenches fluorescent RNA aptamer, GRK2 hit artifact. shares compounds with GRK2 aptamer HTS. Carboxyfluorescein RNA aptamer on beads, flow cytometry quenching; stronger effect = lower value. fluorescence response (% of DMSO), % at 10 µM. 2,000 tested, under 10 active;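 active = compounds that quench the bead-bound fluorescent RNA probe, cutting fluorescence to under half of the solvent control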;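 note: counterscreen run without GRK2 so only probe quenching by compound is measured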
FAM quench DR – aptamer fluorescence quenching in GRK2 powder counter-screen; AID 588496; fluorescence ratio to DMSO, % at 11.1 µM; shares compounds with GRK2 aptamer HTS; 35 tested, under 10 active; Bead-bound FAM RNA aptamer fluorescence quenching, flow cytometry; stronger effect = lower value;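 active = compounds that dim the fluorescent label, raw bead signal shifting by over 33 units between lowest and highest dose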
Large screens that a line does not name were inactive (follow-up assays come after a bar, where shown).

O=C(CCc1ccccc1)Nc1nc2n(n1)C(c1ccc(Cl)cc1)CC(=O)N2 (stereo unspecified)	GRK2 aptamer HTS 100.0 | GRK2 CP1 inactive | FAM quench CP1 inactive
O=C(c1cccc(Cl)c1)N(Cc1ccco1)C1CCS(=O)(=O)C1 (stereo unspecified)	none (no result: EBV gp42 block)
O=C1C(Cl)=C(N2CCCCCC2)C(=O)N1c1ccccc1Cl	none (no result: EBV gp42 block)
CC1=Nc2ccccc2/C1=C\c1nc(-c2ccc(F)cc2)oc1O	MEX-5 binding -36, EBV gp42 block 138
O=C(OCC(=O)N1CCN(C(=O)c2ccco2)CC1)c1ccccc1	GRK2 aptamer HTS 78 | GRK2 CP1 inactive | FAM quench CP1 inactive
CCC(C)NC(=O)CNC(=O)c1nn(-c2ccc(OC)cc2)c(=O)c2ccccc12 (stereo unspecified)	GRK2 aptamer HTS 44 (no result: EBV gp42 block) | GRK2 CP1 inactive | FAM quench CP1 inactive
Cc1c(NC(=O)c2ccc(Cl)c(S(=O)(=O)N3CCCCC3)c2)c(=O)n(-c2ccccc2)n1C	none (no result: EBV gp42 block)
O=C(NCc1ccc2c(c1)OCO2)c1cc2ncc(Br)cn2n1	none (no result: MEX-5 binding) | GRK2 CP1 inactive | FAM quench CP1 inactive
Cc1cc(NC(=O)CSc2nc(=O)n3cc(Cl)ccc3n2)no1	none (no result: EBV gp42 block)
Cc1cccc(COc2ccc(/C(O)=C3\C(=O)C(=O)N(CCN(C)C)C3c3ccncc3)cc2)c1 (stereo unspecified)	none
COc1ccc(CCN2C(=O)CSC2=Nc2ccc(C)cc2C)cc1OC	none
Cc1ccc(S(=O)(=O)Oc2cccc(N3C(=O)C4CC=CCC4C3=O)c2)cc1 (stereo unspecified)	GRK2 aptamer HTS 71 | GRK2 CP1 inactive | FAM quench CP1 inactive
Cc1ccc(NC(=O)CCc2ccc(C)o2)c(Br)c1	none (no result: EBV gp42 block)
O=C(CCc1ccccc1)Nc1ccc(S(=O)(=O)NC2=NCCCCC2)cc1	none (no result: MEX-5 binding, EBV gp42 block)
O=C(COc1ccc(/C=N/NC(=O)c2ccncc2)cc1)Nc1ccccc1	GRK2 aptamer HTS 95.0 (no result: EBV gp42 block) | GRK2 CP1 inactive | FAM quench CP1 inactive
CCc1cccc(C)c1NC(=O)CSc1n[nH]c(N)n1	GRK2 aptamer HTS 100.0 (no result: MEX-5 binding, EBV gp42 block) | GRK2 CP1 inactive | FAM quench CP1 inactive
COc1cccc(CNC(=O)CN(C)S(=O)(=O)c2ccc(Br)s2)c1	none (no result: EBV gp42 block)
COc1cccc(/C=N/NC(=O)c2ccc(=O)[nH]n2)c1O	MEX-5 binding -35.0
CCOc1ccc(NC(=O)CCC(=O)Nc2cc(OC)c(NC(=O)c3ccco3)cc2OC)cc1	none (no result: EBV gp42 block)
COc1cc(NS(=O)(=O)c2ccc(N/C=C(\C#N)c3nc4cc(Cl)ccc4o3)cc2)nc(OC)n1	none
O=C(COc1ccccc1N1C(=O)c2ccccc2C1=O)c1ccc(Cl)cc1	GRK2 aptamer HTS 73 | GRK2 CP1 inactive | FAM quench CP1 inactive
CN(C)C(=O)CCc1ccc2c3c([nH]c2c1)[C@]1(C)[C@@H](C(=O)N2CCCCC2)C[C@H](CC(=O)NCCCn2ccnc2)C(=O)N1CC3	none (no result: MEX-5 binding, T cell HTS, EBV gp42 block)
O=S(=O)(Nc1cc(Sc2cccc3cccnc23)c(O)c2ccccc12)c1ccc(F)cc1	GRK2 aptamer HTS 42 (no result: LANA DNA inh, Keap1-Nrf2 PPI) | GRK2 CP1 inactive | FAM quench CP1 inactive
CCOc1ccc(NC(=O)C2CC(=O)OC2c2ccccc2)cc1 (stereo unspecified)	GRK2 aptamer HTS 82 | GRK2 CP1 inactive | FAM quench CP1 inactive
O=C(O)c1cccc(N/N=C/c2ccc(OC(F)(F)F)cc2)c1	none (no result: EBV gp42 block)
O=C1c2cc(F)ccc2OC2(CCNCC2)C12CC(c1ccccc1)=NO2 (stereo unspecified)	none
Cc1cc(NC(=O)CSc2nc(-c3cccs3)cc(C(F)(F)F)n2)no1	GRK2 aptamer HTS 45 | GRK2 CP1 inactive | FAM quench CP1 inactive
O=C(Cc1ccc(-n2cccc2)cc1)NC1CCCCC1	GRK2 aptamer HTS 45.0 | GRK2 CP1 inactive | FAM quench CP1 inactive
Cc1cc(/C=N/N2CCN(C)CC2)c(C)n1-c1ccccc1F	GRK2 aptamer HTS 50.0 | GRK2 CP1 inactive | FAM quench CP1 inactive
O=C(NN1C(=O)c2ccccc2NC1c1ccccn1)c1ccc(Br)cc1 (stereo unspecified)	MEX-5 binding -30.0
O=C1c2cccc3cccc(c23)C(=O)N1/N=C/c1ccc(O)cc1O	none
O=C(CC1SC(N2CCCCC2)=NC1=O)Nc1cccc(C(=O)NCc2ccc(F)cc2)c1 (stereo unspecified)	none (no result: GRK2 aptamer HTS, MEX-5 binding, T cell HTS, EBV gp42 block) | GRK2 CP1 inactive | Aptamer quench inactive | FAM quench CP1 inactive
Cn1c(=O)n(CCc2ccccc2)c2ccccc21	GRK2 aptamer HTS 51.0 (no result: EBV gp42 block) | GRK2 CP1 inactive | FAM quench CP1 inactive
COc1ccc(C(=O)C2CCCN(C(=O)C3CCOCC3)C2)c(C)c1 (stereo unspecified)	none
CC(NCc1ccccc1Cl)C(=O)Nc1ccc(S(=O)(=O)N2CCCC2)cc1 (stereo unspecified)	T cell HTS 0.0
CC(=O)NCCOC(=O)Nc1sc(=S)n(C)c1C	none
NS(=O)(=O)c1ccc(CNC(=O)Cc2ccccc2F)cc1	none (no result: MEX-5 binding)
O=C(c1ccc(CSc2nc3ccncc3[nH]2)cc1)N1CCCCCC1	GRK2 aptamer HTS 68 | GRK2 CP1 inactive | FAM quench CP1 inactive
Cc1cc(C)cc(OCC(=O)OCC(=O)c2cc(C)n(C3CC3)c2C)c1	none (no result: EBV gp42 block) | GRK2 CP1 inactive | FAM quench CP1 inactive
COc1ccc(Cc2nc3ccc(C(=O)NC4CCOC4)cc3o2)cc1 (stereo unspecified)	none (no result: EBV gp42 block)
COc1ccc(CN(Cc2nc3ccccc3c(=O)[nH]2)C(=O)c2ccco2)cc1	none (no result: EBV gp42 block)
CC(C)(C)c1csc(NC(=O)Cc2ccc(S(=O)(=O)N3CCOCC3)s2)n1	none (no result: EBV gp42 block)
Cc1nc2ccccc2c(=O)n1/N=C/c1ccncc1	GRK2 aptamer HTS 83.0 | GRK2 CP1 inactive | FAM quench CP1 inactive
COC(=O)c1cc(C(=O)c2ccccc2)n2c(=O)/c(=C\N(C)C)sc12	none (no result: LANA DNA inh, Keap1-Nrf2 PPI)
O=C(N/N=C/c1cc([N+](=O)[O-])ccc1N1CCCCCC1)c1ccccn1	GRK2 aptamer HTS 84.0 | GRK2 CP1 inactive | FAM quench CP1 inactive

Assay outcomes from PubChem BioAssay.
